# High-throughput results as filed in PubChem BioAssay.
# FXIa inh 1536 – inhibitors of human coagulation factor XIa | purified FXIa, Boc-Glu-Ala-Arg-AMC fluorogenic substrate | P03951 | 0.14% of 220,000 active | AID 798 | inhibition, % at 5 µM;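 active = inhibition of at least 40%; inactive = inhibition below 40%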;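 note: fluorescence of freed AMC excited at 355 nm; 0% = enzyme without compound and 100% = no enzyme blank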
# Target sequence (P03951 19-387 limits assumed): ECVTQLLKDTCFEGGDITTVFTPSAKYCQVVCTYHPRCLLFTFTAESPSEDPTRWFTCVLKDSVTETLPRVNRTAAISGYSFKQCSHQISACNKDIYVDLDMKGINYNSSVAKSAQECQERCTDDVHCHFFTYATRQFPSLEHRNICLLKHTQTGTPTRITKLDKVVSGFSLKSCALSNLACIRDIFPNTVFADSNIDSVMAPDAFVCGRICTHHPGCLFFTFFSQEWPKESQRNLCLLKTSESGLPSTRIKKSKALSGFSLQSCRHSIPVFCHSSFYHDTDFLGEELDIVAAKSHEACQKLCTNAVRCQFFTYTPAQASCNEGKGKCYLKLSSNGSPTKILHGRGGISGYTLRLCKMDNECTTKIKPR
# Target sequence (P03951 388-625 limits assumed): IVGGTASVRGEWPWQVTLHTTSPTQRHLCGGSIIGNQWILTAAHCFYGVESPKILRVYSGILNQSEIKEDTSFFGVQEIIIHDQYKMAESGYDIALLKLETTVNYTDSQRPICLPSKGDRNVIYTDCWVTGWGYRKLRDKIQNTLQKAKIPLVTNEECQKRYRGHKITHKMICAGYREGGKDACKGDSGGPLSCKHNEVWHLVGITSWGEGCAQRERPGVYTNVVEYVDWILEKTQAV
# FXIIa inh – factor XIIa (human) inhibition; P00748; purified FXIIa, Boc-QGR-AMC fluorogenic substrate, 2 h; inhibition, % at 5 µM; 0.3% of 220,000 active; AID 800; in the data active = inhibition above about 40%;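 note: 0% = enzyme with no compound and 100% = blank without enzyme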
# EP2 antag – EP2 receptor (human) inhibition | P43116 | C6 glioma cells expressing human EP2, cAMP TR-FRET; cells stimulated with saturating PGE2 | inhibition, % at 25 µM | 0.52% of 260,000 active | AID 1422;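 active = percent inhibition above 40 after rounding to a whole number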;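 note: rat C6 glioma host cells with rolipram phosphodiesterase inhibitor present; the protocol text gives 20 µM as final concentration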
# thrombin 1536 – thrombin (human) inhibition; P00734; alpha-thrombin, Boc-VPR-AMC fluorogenic substrate cleavage; inhibition, % at 5 µM; 0.26% of 220,000 active; AID 1046;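 active = inhibition at or above 40%; inactive = inhibition below 40%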;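 note: 0% = enzyme with no compound and 100% = wells without enzyme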
#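 Test system: human alpha-thrombin; medium: pH 7.5 Tris-saline with Tween 20; times: reaction at room temperature; signal: AMC fluorescence at 355 nm excitation and 460 nm emission; also added: Boc-VPR-AMC substrate, 15 µM final; dosing: one concentration per compound, 5 µM, with 0.2% DMSO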
# KLK5 inh – kallikrein 5 (human) inhibition | recombinant hK5, fluorogenic AMC substrate cleavage | 0.59% of 210,000 active | Q9Y337 | inhibition, % at 5 µM | AID 873;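 active = inhibition of 40% or more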;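 note: 0% = enzyme controls without compound and 100% = no-enzyme blanks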
# EP2 modulator – modulates human prostaglandin E2 receptor EP2 signaling | EP2-expressing cells, cAMP HTRF FRET, PGE2 co-stimulation | induction, % at 25 µM | 0.83% of 260,000 active;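 active = compounds whose cAMP rise, as percent of the full-agonist control response, exceeds 60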;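 note: rat C6 glioma line stably carrying human EP2 under a CMV promoter; the protocol text gives 20 µM as final concentration; 100% = response of wells given 1 µM PGE2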
# An asterisk follows results filed as active; nt = no result shown. In the library only some 2.1% were active in any assay of this set; here they are far more common.
SMILES,FXIa inh 1536,FXIIa inh,EP2 antag,thrombin 1536,KLK5 inh,EP2 modulator
Cc1ccc(/C=C/C(=O)c2ccc(Br)cc2)o1,nt,nt,95*,nt,nt,-107
O=C(/C=C/c1ccc(Br)o1)c1ccc(Cl)cc1,nt,nt,12,nt,nt,42
O=C(c1ccc(Cl)cc1)C1CCN(C(=S)NCc2ccco2)CC1,nt,nt,11,nt,nt,-61
CCOC(=O)Nc1sc(C)nc1-c1ccccc1,19,10,7,13,196*,9
Cc1cccc(Nc2nc(N)c([N+](=O)[O-])c(N3CC(C)CC(C)C3)n2)c1 (stereo not given),3,5,5,-7,-10,63*
CC1(C)CCC2=C(O1)c1ccccc1C(=O)C2=O,nt,nt,41*,nt,nt,-31
Cn1c(=O)c2[nH]c(CS(=O)(=O)Cc3nc4c([nH]3)c(=O)n(C)c(=O)n4C)nc2n(C)c1=O,nt,nt,50*,nt,nt,34
CC(CCC(=O)O)C1CC[C@@]2(C)C3C(=O)CC4C(C)(C)C(O)CC[C@]4(C)C3C(=O)C[C@]12C (stereo not given in full),0,9,13,-2,13,12
CCc1ccccc1-n1c(SCC(=O)N2CCCC2)nnc1-c1ccccn1,17,13,8,4,-26,3
Cn1ccnc1CN(Cc1ccccc1)C1CC(C)(C)NC(C)(C)C1,nt,nt,9,nt,nt,-10
COc1cccc(Cn2c3cc(C)sc3c3cn[nH]c(=O)c32)c1,nt,nt,nt,nt,nt,-4
Cc1ccc(Nc2nc(NCc3ccco3)c3ccccc3n2)cc1,-6,2,42*,-4,-25,-51
Cc1ccc(-n2nnnc2SCC(=O)N2CCc3ccccc3C2)cc1,7,5,3,4,-21,-10
O=C(NNc1cc(N2CCOCC2)nc(N2CCOCC2)n1)c1ccc([N+](=O)[O-])cc1,31,22,9,3,68*,-1
COC(=O)CNC(c1ccccc1)c1cc(Cl)ccc1NC(=O)c1cccc(Cl)c1 (stereo not given),-2,2,-2,-6,-14,63*
Cc1ccccc1-c1nc(P(=O)(c2ccccc2)c2ccccc2)c(N2CCOCC2)o1,6,4,9,-3,4,67*
Cc1ccccc1Cn1cnc2c(NS(C)(=O)=O)c(C)c(C)cc21,1,41*,12,3,-1,-17
Nc1cc(N)nc(SCc2c(Cl)cccc2Cl)n1,nt,nt,7,nt,nt,-37
O=C(N=c1ccn(-c2nc3ccccc3nc2NS(=O)(=O)c2ccc(Cl)cc2)cc1)c1cccs1,-4,-1,48*,-8,-5,21
CCOC(=O)c1c(C)[nH]c(C)c1C(=O)CSc1nnnn1-c1ccccc1,1,13,15,-1,-12,64*
COC(=O)NCC(c1ccco1)N1CCN(c2ccc(F)cc2)CC1 (stereo not given),0,-2,2,27,43*,15
COCC(=O)n1nc(-c2ccccc2)nc1NCc1cccs1,3,11,4,86*,6,5
CC(C)Oc1ccc(C(=O)Nc2ccc(NC(=O)c3ccco3)cc2)cc1,nt,nt,12,nt,nt,-3
COc1ccc(OC)c(NC(=O)C2CCCN(S(=O)(=O)c3cccc4cccnc34)C2)c1 (stereo not given),15,14,10,23,57*,-22
COc1ccc(C2/C(=C(/O)c3ccc(F)cc3)C(=O)C(=O)N2CC2CCCO2)cc1OC (stereo not given),nt,nt,11,nt,nt,10
SMILES,FXIa inh 1536,FXIIa inh,EP2 antag,thrombin 1536,KLK5 inh,EP2 modulator
COc1ccc2c(c1)CN([C@H](C)[C@@H]1CC[C@@H]3[C@H]4CC[C@H]5C[C@@H](O)CC[C@]5(C)[C@@H]4CC[C@]31C)CO2,nt,nt,61*,nt,nt,-25
COc1ccc(CN(Cc2n[nH]nc2-c2ccccc2)CC2CCCO2)c(OC)c1 (stereo not given),nt,nt,7,nt,nt,16
NS(=O)(=O)c1ccc(Cl)cc1[N+](=O)[O-],41*,46*,6,22,17,-11
COc1ccccc1NC(=O)c1ccc(S(=O)(=O)N2CCOCC2)cc1,0,15,12,1,-2,3
CCc1c(C)sc2nc(C(C)C)n3c(=O)n(Cc4cccnc4)nc3c12,nt,nt,nt,nt,nt,19
CCN(CC)c1ccc(/C=N/Nc2nc3ccccc3[nH]2)c(O)c1,-3,4,61*,-5,-254,-56
CCn1c(=O)c(C(=O)NCc2ccc(OC)cc2)c(O)c2ccccc21,4,6,-1,3,3,62*
O=c1[nH]c(-[n+]2ccccc2)c(/C=N/NC([S-])=Nc2ccccc2)s1,-12,3,4,-5,44*,1
COC(=O)c1ccc2nc(NC(=O)C(C)C)sc2c1,-3,2,5,-9,-8,-20
CCn1c(COc2ccc(OC)cc2)nnc1SCc1ccc(Cl)cc1,nt,nt,12,nt,nt,-8
COc1ccc(NC(=O)n2nc(OC(=O)c3cccs3)cc2N)cc1,18,19,14,46*,7,-56
CCCC(=O)NNC(=O)c1ccoc1C,9,40*,3,18,26,2
COc1ccc([C@@H]2C[C@H](C(=O)NCc3ccco3)N(C)S(=O)(=O)N2)cc1,nt,nt,nt,nt,nt,-6
Cc1nc(C)n(C(C)CNC(=O)Cc2coc3cc(C)c(C)cc23)n1 (stereo not given),nt,nt,4,nt,nt,-26
CCN1C/C(=C/c2cccc([N+](=O)[O-])c2)C(=O)/C(=C/c2cccc([N+](=O)[O-])c2)C1,5,12,46*,3,-11,-56
Cc1ccc(S(=O)(=O)O/N=C2\CCCc3ccccc32)cc1,3,-11,11,-3,-8,17
COCCn1c(SCC(=O)NCc2ccco2)nnc1-c1cccs1,nt,nt,5,nt,nt,-23
CCCc1cc(=O)n2[nH]cnc2n1,18,22,5,-1,-4,-31
C=C(C)CN1CCN(Cc2cnc(-c3ccccc3C)nc2)CC1,nt,nt,7,nt,nt,11
COc1cccc(N2CCN(C3CC(=O)N(c4ccc(F)c(Cl)c4)C3=O)CC2)c1 (stereo not given),-4,-3,17,0,44*,3
C[C@@H](NCCc1ccc(O)cc1)[C@@H](O)c1ccc(O)cc1,nt,nt,9,nt,nt,17
O=C(Nc1nc2ccsc2c(=O)s1)c1ccco1,-1,6,9,-4,-2,10
COc1ccc(C(=O)Nc2nc(-c3ccc4c(c3)CCN4C(=O)C3CC3)cs2)cc1,nt,nt,11,nt,nt,-55
O=C(CSc1nnc(-c2ccco2)o1)N1c2ccccc2Sc2ccccc21,nt,nt,9,nt,nt,2
COC(=O)c1sccc1NC(=O)CSc1nnnn1-c1ccccc1C,6,14,12,2,-9,-6
Cc1cccc(Nc2nc(N)c([N+](=O)[O-])c(N3CCC(C)CC3)n2)c1,8,13,18,4,-10,48
COc1cc(OC)nc(NS(=O)(=O)c2ccc(N)cc2)n1,nt,nt,6,nt,nt,-11
Cc1occc(=O)c1OC(=O)Nc1ccc(Cl)c(Cl)c1,39,5,6,27,47*,-16
Cc1cccc(N(CC(=O)Nc2ccccc2-c2ccccc2)S(=O)(=O)c2ccccc2)c1C,20,21,2,-5,-7,64*
CCN(CC)c1ccc(NC(=O)c2nc3nc(C)cc(C(F)F)n3n2)cc1,9,11,13,22,48*,-8
